Screening results (PubChem BioAssay)
CSC inhib – blocks cancer stem cells; 300,000 compounds, 1.1% hits; inhibition, % at 7.5 µM; cancer stem cell-like cells viability, luminescence; AID 2717; in the data active means inhibition above about 75%; tested in HMLE shEcad cells
Beta apoptosis – beta cell apoptosis inhibition; INS-1E cytokine-induced death, ATP luminescence, 48 h; percent of positive-control rescue, neutral wells zero; protection from apoptosis, % (concentration not given with the values); 300,000 compounds, 0.8% hits; AID 435005;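 active means Every replicate reaches about 75%, or at least half do and their mean reaches it too, limit read from the data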;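 further: 0% = cytokine-treated negative control wells and 100% = positive control rescue; higher means more ATP so stronger rescue from cytokine killing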
T cruzi repl – T. cruzi replication inhibition; T. cruzi beta-gal in NIH3T3, luminescence, 90 h; inhibition, % (no concentration beside the values); 300,000 compounds, 1.4% hits; AID 1885;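 active means mean inhibition across valid replicates above about 55%, limit read from the data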;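 further: signal also drops with host cell toxicity which is not excluded here; 0% = plate median of DMSO wells and 100% = zero luminescence signal; higher percent means less beta-gal luminescence so fewer parasites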
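Assay system: NIH/3T3 host cells with β-galactosidase reporter T. cruzi; input: 5,000 host fibroblasts per well; compound: single 50 nL compound addition per well in DMSO; timing: ≥90 h infection period, 3 h prior cell attachment; measured by: GalScreen β-gal luminescence, detergent lysis, 60 min; evaluation: percent inhibition of parasite-derived β-gal signal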
CHOP inhibitor – CHOP inhibition in unfolded protein response | CHO-K1 CHOP-promoter luciferase, tunicamycin-induced, 15-18 h | inhibition, % at 10 µM | 220,000 compounds, 3.8% hits | AID 2732;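 active means compounds that reduced the stress-induced luciferase reporter signal by more than about 70% of percent inhibition, limit read from the data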;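 further: 0% = tunicamycin plus vehicle and 100% = wells without tunicamycin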
GRIN3A LBD mod – modulates the human NR3A ligand-binding domain; 340,000 compounds, 2.5% hits; Tm shift relative to glycine control, % at 25 µM; AID 1259313; NR3A LBD differential scanning fluorimetry, Tm shift; 0% = protein alone, 100% = glycine-bound protein;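 active means melting temperature shift of at least 10% of the positive control shift, at one fixed dose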
PREPL inhibitor – inhibits the human prolyl oligopeptidase-like enzyme; Q4J6C6; inhibition, % at 5.96 µM; 320,000 compounds, 0.68% hits; recombinant PREPL, fluorescence polarization activity-based probe; AID 2751; in the data active means inhibition above about 43%;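 further: 0% = enzyme with DMSO and 100% = wells lacking enzyme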
Target sequence (Q4J6C6 whole entry, looked up): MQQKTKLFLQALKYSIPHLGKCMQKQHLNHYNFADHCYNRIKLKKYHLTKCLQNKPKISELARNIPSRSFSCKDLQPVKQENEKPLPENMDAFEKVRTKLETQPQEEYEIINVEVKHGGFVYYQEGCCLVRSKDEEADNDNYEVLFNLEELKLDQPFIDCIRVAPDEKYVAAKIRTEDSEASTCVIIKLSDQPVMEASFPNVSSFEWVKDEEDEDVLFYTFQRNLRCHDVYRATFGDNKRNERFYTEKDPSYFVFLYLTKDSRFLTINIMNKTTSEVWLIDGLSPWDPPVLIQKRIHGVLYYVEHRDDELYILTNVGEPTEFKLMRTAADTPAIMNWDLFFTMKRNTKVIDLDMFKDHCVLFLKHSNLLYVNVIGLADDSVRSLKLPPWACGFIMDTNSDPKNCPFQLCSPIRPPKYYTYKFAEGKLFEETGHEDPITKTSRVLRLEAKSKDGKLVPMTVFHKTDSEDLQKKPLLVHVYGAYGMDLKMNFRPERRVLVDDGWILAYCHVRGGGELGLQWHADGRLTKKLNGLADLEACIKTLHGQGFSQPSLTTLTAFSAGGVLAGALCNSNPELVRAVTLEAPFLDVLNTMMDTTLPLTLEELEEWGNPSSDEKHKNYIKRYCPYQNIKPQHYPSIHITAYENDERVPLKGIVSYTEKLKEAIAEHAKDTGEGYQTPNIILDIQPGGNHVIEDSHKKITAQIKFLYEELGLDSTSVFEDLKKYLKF
CHOP confirm – confirmation of CHOP induction inhibitors; shares compounds with CHOP inhibitor; CHO-CHOP promoter luciferase reporter, tunicamycin-induced, luminescence; inhibition, % at 10 µM; 2,100 compounds, 45% hits;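 active means mean of three repeat readings of reporter signal inhibition above a set limit, cut at about 70% in these data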;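 further: 0% = tunicamycin plus vehicle and 100% = wells lacking tunicamycin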
Starred values were filed as active, the others as inactive. This is a sample that favours compounds with a hit; in the whole collection about 6.7% have one here.

For C=CCn1c(COc2ccccc2)nnc1SC(C)C(=O)N/N=C/c1cc(Cl)ccc1O (centres undefined) the results were CSC inhib 58, Beta apoptosis 26, CHOP inhibitor 97*, GRIN3A LBD mod -4, PREPL inhibitor 9 and CHOP confirm 128*.
Screening O=C(Nc1ccc(Cl)c(C(F)(F)F)c1)NC1CC2CCCC(C1)N2Cc1ccccc1 (centres undefined) returned CSC inhib inconclusive, Beta apoptosis 50, T cruzi repl 53, CHOP inhibitor 101*, GRIN3A LBD mod 2, PREPL inhibitor 11 and CHOP confirm 98*.
`NC(=O)c1ccc(NC(=O)COC(=O)c2ccc(Br)c(S(=O)(=O)N3CCOCC3)c2)cc1` gave GRIN3A LBD mod 1.
COC(=O)[C@H](Cc1ccccc1)NC(=O)Cn1ccc(NC(=O)OCc2ccccc2)nc1=O was read as CSC inhib -10, Beta apoptosis 2, GRIN3A LBD mod 1 and PREPL inhibitor -20.
Cc1ccc(NC(=O)c2ccc(S(=O)(=O)N(C)c3ccccc3)cc2)cc1S(=O)(=O)N1CCOCC1 was read as GRIN3A LBD mod 4.
C=CCn1c2ccccc2c2nnc(SCCN3CCCCC3)nc21 was read as CSC inhib 26, Beta apoptosis 4, T cruzi repl 46, GRIN3A LBD mod 2 and PREPL inhibitor 17.
Screening CC1(C)CC(=O)C2=C(C1)OC1=C(C(=O)CC(C)(C)C1)C2c1ccc(O)cc1O returned CSC inhib 30, Beta apoptosis 102*, T cruzi repl 5, GRIN3A LBD mod 2, PREPL inhibitor 9 and CHOP confirm -86.
For CCN1C=CC(=C2C(=O)c3ccccc3C2=O)C=C1 the results were CSC inhib -6, Beta apoptosis 21, T cruzi repl -11, CHOP inhibitor 100*, GRIN3A LBD mod -2, PREPL inhibitor -5 and CHOP confirm 115*.
Screening O=C1/C(=C/c2ccc(Cl)cc2)SC(=S)N1CCC(=O)N1CCCCC1CCO (centres undefined) returned CSC inhib 15, Beta apoptosis -26, T cruzi repl -6, GRIN3A LBD mod -4 and PREPL inhibitor 27.
`Cc1cc2cc(CN(Cc3ccco3)C(=O)C3CCCCC3)c(=O)[nH]c2cc1C` gave CSC inhib 4, Beta apoptosis -4, T cruzi repl 19, CHOP inhibitor 105*, GRIN3A LBD mod 0, PREPL inhibitor 2 and CHOP confirm 37.
COc1cc(CNn2cn[nH]c2=S)cc(Br)c1OCc1ccccc1F was read as CSC inhib 19, Beta apoptosis -2, T cruzi repl 6, CHOP inhibitor -4, GRIN3A LBD mod -2 and PREPL inhibitor 7.
`COc1ccc(C(C(=O)NC2CCCCC2)N(C(=O)CCl)c2cccc(Cl)c2)cc1` (centres undefined) gave CSC inhib 109*, Beta apoptosis 99*, T cruzi repl 8, CHOP inhibitor 106*, GRIN3A LBD mod -3, PREPL inhibitor 5 and CHOP confirm 104*.
`COc1c(CC=C(C)C)cc(C2CC(=O)c3c(O)cc(O)cc3O2)cc1CC=C(C)C` (centres undefined) gave CSC inhib 100*, Beta apoptosis 108*, T cruzi repl 32, CHOP inhibitor 104*, GRIN3A LBD mod 30*, PREPL inhibitor 2 and CHOP confirm 110*.
Screening CCSc1nc(-c2ccccc2)nc(C(Cl)Cl)n1 returned CSC inhib 100*, Beta apoptosis 94*, T cruzi repl 0, CHOP inhibitor 106*, GRIN3A LBD mod 2, PREPL inhibitor 19 and CHOP confirm 84*.
Screening COC(=O)Cn1ncc(N(C)Cc2ccccc2)c(Cl)c1=O returned CSC inhib -1, Beta apoptosis 7, T cruzi repl -2, GRIN3A LBD mod 0 and PREPL inhibitor -8.
`Cc1cc(C)c(NC(N)=S)c(C)c1` gave CSC inhib -2, Beta apoptosis -2, T cruzi repl -18, CHOP inhibitor 5, GRIN3A LBD mod 5 and PREPL inhibitor 3.
For COc1ccccc1NC(=S)N(Cc1ccc(C)cc1)Cc1cccnc1 the results were CSC inhib 2, Beta apoptosis 9, T cruzi repl 17, CHOP inhibitor 10, GRIN3A LBD mod -2 and PREPL inhibitor 19.
For CC(=O)CSc1nnc(-c2ccc3c(c2)OCO3)o1 the results were CSC inhib 13, Beta apoptosis -2, T cruzi repl -10, CHOP inhibitor -16, GRIN3A LBD mod 3 and PREPL inhibitor -12.
`CC(NC(=O)c1cccc(S(=O)(=O)N2CCN(C)CC2)c1)c1ccc(Cl)cc1Cl` (centres undefined) gave CSC inhib -6, Beta apoptosis 0, T cruzi repl 5, GRIN3A LBD mod 3 and PREPL inhibitor -8.
N#Cc1cc([N+](=O)[O-])c(-n2nnc3ccccc32)c([N+](=O)[O-])c1 was read as CSC inhib 10, Beta apoptosis -1, T cruzi repl -1, CHOP inhibitor 107*, GRIN3A LBD mod 3, PREPL inhibitor 11 and CHOP confirm 24.
For CCC1CCc2c(sc(NC(=O)c3ccoc3C)c2C(N)=O)C1 (centres undefined) the results were CSC inhib 33, Beta apoptosis 3, T cruzi repl 24, CHOP inhibitor 102*, GRIN3A LBD mod 0, PREPL inhibitor 16 and CHOP confirm 102*.
`CCn1c(CN2CCN(C(c3ccccc3)c3ccccc3)CC2)nc2c1c(=O)n(C)c(=O)n2C` gave CSC inhib 6, Beta apoptosis 3, T cruzi repl 36, GRIN3A LBD mod -2 and PREPL inhibitor 11.
`CCCCN1C(=O)C2(NNc3ccccc3O2)c2ccccc21` (centres undefined) gave CSC inhib 11, Beta apoptosis 0, T cruzi repl 28, CHOP inhibitor 103*, GRIN3A LBD mod 1, PREPL inhibitor 11 and CHOP confirm -2.
CCCN1CCN(C(=O)C(C)n2nc(C)c3sc4ccccc4c3c2=O)CC1 (centres undefined) was read as CSC inhib -8, Beta apoptosis -1, T cruzi repl 2, GRIN3A LBD mod -2 and PREPL inhibitor -4.
Screening O=S(=O)(Nc1ccc(-c2csc(-c3ccccc3)n2)cc1)c1ccc(F)cc1 returned Beta apoptosis 17, T cruzi repl 68*, CHOP inhibitor 105*, GRIN3A LBD mod 22*, PREPL inhibitor -15 and CHOP confirm 36.
`O=C(COc1ccc(Cl)cc1)N(Cc1ccccc1)c1nc(-c2ccccc2)cs1` gave CSC inhib 20, Beta apoptosis 4, T cruzi repl 8, CHOP inhibitor 103*, GRIN3A LBD mod -2, PREPL inhibitor -1 and CHOP confirm 54.
CC(C)NC(=O)c1ccccc1NC(=O)/C=C/c1cccc([N+](=O)[O-])c1 was read as CSC inhib 96*, Beta apoptosis 113*, T cruzi repl 8, CHOP inhibitor 107*, GRIN3A LBD mod -5, PREPL inhibitor 1 and CHOP confirm 111*.
